Legend:
[1] = Urinary PK, MAD period day 10; assay type: in vivo, human; conditions: day 10, across all doses
In short: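 During the MAD period, urine was collected on day −1 (0–24 h) and day 10 (0–12 h and 12–24 h), with LLOQ 1 ng/mL. Renal clearance and unchanged drug recovered in urine were summarized descriptively as geometric mean (CV), by dose group and for the Japanese 400 mg q.d. cohort.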

[2] = background statement, no reference given; cited from earlier work
[3] = system: CYP1A2, CYP2D6, and CYP3A; conditions: cited from earlier work
[4] = Treatment-emergent adverse events, SAD period; assay type: in vivo, human
In short: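 Double-blind, placebo-controlled study in healthy men and nonchildbearing women aged 18–55 y. The SAD period gave one fasted oral dose; the MAD period gave fed dosing q.d. for 10 days, plus a separate b.i.d. cohort. TEAEs, serious AEs and discontinuation AEs were monitored ≥28 days after the last dose. Vital signs, physical exam, 12-lead ECG, hematology, clinical chemistry and urinalysis were also recorded. Data summarized descriptively.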

In the case of Cn1cc(-c2cn3nccc3c(-c3cnn([C@]4(CC#N)C[C@@H](C#N)C4)c3)n2)cn1 [PF‐06826647], the “dose recovered unchanged in urine” value [1] is listed as under 1.5%, the cellular permeability [2] is listed as ~ 17 × 10^‐6 cm/s and the “major human clearance pathway” value [3] is listed as “cytochrome P450 (CYP)‐mediated (via CYP1A2, CYP2D6, and CYP3A) metabolism”. The AEs ([4]; SAD 3 mg (n = 6)) was 0 n, the “AEs leading to study drug dose reduction or interruption” value ([4]; SAD 3 mg (n = 6)) was 0 n and the “Participants with AEs” value ([4]; SAD 3 mg (n = 6)) was 0 n (%). For the same compound, the “Participants with TEAEs: Alanine aminotransferase increased” value ([4]; SAD 3 mg (n = 6)) was 0 n (%), the “Participants with TEAEs: Aspartate aminotransferase increased” value ([4]; SAD 3 mg (n = 6)) was 0 n (%) and the “Participants with TEAEs: Edema” value ([4]; SAD 3 mg (n = 6)) was 0 n (%). For the same compound, the “Participants with TEAEs: Face edema” value ([4]; SAD 3 mg (n = 6)) was 0 n (%), the “Participants with TEAEs: Gastrointestinal disorders (SOC)” value ([4]; SAD 3 mg (n = 6)) was 0 n (%) and the “Participants with TEAEs: General disorders and administration site conditions (SOC)” value ([4]; SAD 3 mg (n = 6)) was 0 n (%). The “Participants with TEAEs: Headache” value ([4]; SAD 3 mg (n = 6)) was 0 n (%), the “Participants with TEAEs: Injury, poisoning, and procedural complications (SOC)” value (from here on “Participants with TEAEs: Injury”) ([4]; SAD 3 mg (n = 6)) was 0 n (%) and the “Participants with TEAEs: Investigations (SOC)” value ([4]; SAD 3 mg (n = 6)) was 0 n (%). The “Participants with TEAEs: Nausea” value ([4]; SAD 3 mg (n = 6)) was 0 n (%), the “Participants with TEAEs: Nervous system disorders (SOC)” value ([4]; SAD 3 mg (n = 6)) was 0 n (%) and the “Participants with TEAEs: Periorbital hematoma” value ([4]; SAD 3 mg (n = 6)) was 0 n (%). For the same compound, the “Participants with TEAEs: Periorbital hemorrhage” value ([4]; SAD 3 mg (n = 6)) was 0 n (%), the “Participants with TEAEs: Peripheral swelling” value ([4]; SAD 3 mg (n = 6)) was 0 n (%) and the “Participants with TEAEs: Pruritus” value ([4]; SAD 3 mg (n = 6)) was 0 n (%). The “Participants with TEAEs: Rash” value ([4]; SAD 3 mg (n = 6)) was 0 n (%), the “Participants with TEAEs: Skin and subcutaneous tissue disorders (SOC)” value ([4]; SAD 3 mg (n = 6)) was 0 n (%) and the “Participants with TEAEs: Urticaria” value ([4]; SAD 3 mg (n = 6)) was 0 n (%). For the same compound, the SAEs ([4]; SAD 3 mg (n = 6)) was 0 n, the “Severe AEs” value ([4]; SAD 3 mg (n = 6)) was 0 n and the AEs ([4]; SAD 10 mg (n = 6)) was 0 n. The “AEs leading to study drug dose reduction or interruption” value ([4]; SAD 10 mg (n = 6)) was 0 n, the “Participants with AEs” value ([4]; SAD 10 mg (n = 6)) was 0 n (%) and the “Participants with TEAEs: Alanine aminotransferase increased” value ([4]; SAD 10 mg (n = 6)) was 0 n (%). For the same compound, the “Participants with TEAEs: Aspartate aminotransferase increased” value ([4]; SAD 10 mg (n = 6)) was 0 n (%), the “Participants with TEAEs: Edema” value ([4]; SAD 10 mg (n = 6)) was 0 n (%) and the “Participants with TEAEs: Face edema” value ([4]; SAD 10 mg (n = 6)) was 0 n (%). The “Participants with TEAEs: Gastrointestinal disorders (SOC)” value ([4]; SAD 10 mg (n = 6)) was 0 n (%), the “Participants with TEAEs: General disorders and administration site conditions (SOC)” value ([4]; SAD 10 mg (n = 6)) was 0 n (%) and the “Participants with TEAEs: Headache” value ([4]; SAD 10 mg (n = 6)) was 0 n (%). The “Participants with TEAEs: Injury” value ([4]; SAD 10 mg (n = 6)) was 0 n (%), the “Participants with TEAEs: Investigations (SOC)” value ([4]; SAD 10 mg (n = 6)) was 0 n (%) and the “Participants with TEAEs: Nausea” value ([4]; SAD 10 mg (n = 6)) was 0 n (%). The “Participants with TEAEs: Nervous system disorders (SOC)” value ([4]; SAD 10 mg (n = 6)) was 0 n (%), the “Participants with TEAEs: Periorbital hematoma” value ([4]; SAD 10 mg (n = 6)) was 0 n (%) and the “Participants with TEAEs: Periorbital hemorrhage” value ([4]; SAD 10 mg (n = 6)) was 0 n (%). The “Participants with TEAEs: Peripheral swelling” value ([4]; SAD 10 mg (n = 6)) was 0 n (%), the “Participants with TEAEs: Pruritus” value ([4]; SAD 10 mg (n = 6)) was 0 n (%) and the “Participants with TEAEs: Rash” value ([4]; SAD 10 mg (n = 6)) was 0 n (%). For the same compound, the “Participants with TEAEs: Skin and subcutaneous tissue disorders (SOC)” value ([4]; SAD 10 mg (n = 6)) was 0 n (%), the “Participants with TEAEs: Urticaria” value ([4]; SAD 10 mg (n = 6)) was 0 n (%) and the SAEs ([4]; SAD 10 mg (n = 6)) was 0 n. The “Severe AEs” value ([4]; SAD 10 mg (n = 6)) was 0 n, the AEs ([4]; SAD 30 mg (n = 8)) was 0 n and the “AEs leading to study drug dose reduction or interruption” value ([4]; SAD 30 mg (n = 8)) was 0 n. The “Participants with AEs” value ([4]; SAD 30 mg (n = 8)) was 0 n (%), the “Participants with TEAEs: Alanine aminotransferase increased” value ([4]; SAD 30 mg (n = 8)) was 0 n (%) and the “Participants with TEAEs: Aspartate aminotransferase increased” value ([4]; SAD 30 mg (n = 8)) was 0 n (%). For the same compound, the “Participants with TEAEs: Edema” value ([4]; SAD 30 mg (n = 8)) was 0 n (%), the “Participants with TEAEs: Face edema” value ([4]; SAD 30 mg (n = 8)) was 0 n (%) and the “Participants with TEAEs: Gastrointestinal disorders (SOC)” value ([4]; SAD 30 mg (n = 8)) was 0 n (%). For the same compound, the “Participants with TEAEs: General disorders and administration site conditions (SOC)” value ([4]; SAD 30 mg (n = 8)) was 0 n (%), the “Participants with TEAEs: Headache” value ([4]; SAD 30 mg (n = 8)) was 0 n (%) and the “Participants with TEAEs: Injury” value ([4]; SAD 30 mg (n = 8)) was 0 n (%). For the same compound, the “Participants with TEAEs: Investigations (SOC)” value ([4]; SAD 30 mg (n = 8)) was 0 n (%), the “Participants with TEAEs: Nausea” value ([4]; SAD 30 mg (n = 8)) was 0 n (%) and the “Participants with TEAEs: Nervous system disorders (SOC)” value ([4]; SAD 30 mg (n = 8)) was 0 n (%). For the same compound, the “Participants with TEAEs: Periorbital hematoma” value ([4]; SAD 30 mg (n = 8)) was 0 n (%), the “Participants with TEAEs: Periorbital hemorrhage” value ([4]; SAD 30 mg (n = 8)) was 0 n (%) and the “Participants with TEAEs: Peripheral swelling” value ([4]; SAD 30 mg (n = 8)) was 0 n (%). The “Participants with TEAEs: Pruritus” value ([4]; SAD 30 mg (n = 8)) was 0 n (%), the “Participants with TEAEs: Rash” value ([4]; SAD 30 mg (n = 8)) was 0 n (%) and the “Participants with TEAEs: Skin and subcutaneous tissue disorders (SOC)” value ([4]; SAD 30 mg (n = 8)) was 0 n (%). The “Participants with TEAEs: Urticaria” value ([4]; SAD 30 mg (n = 8)) was 0 n (%).

Reference: publication PMC7993274 (Clinical and Translational Science, 2020)
